This passage reports viability, IC50 and inhibition results from ChEMBL document CHEMBL3585329, “Cafestol-Type Diterpenoids from the Twigs of Tricalysia fruticosa with Potential Anti-inflammatory Activity” (J Nat Prod, 2015).

A short description of series [1]: Cytotoxicity against mouse RAW264.7 cells assessed as cell survival up to 100 uM. Format: cell-based. Conditions: read-out: Survival. In outline: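 RAW 264.7 macrophages were grown with 3.0 mM glutamine, penicillin and streptomycin (100 U/mL each), and 10% heat-inactivated FBS at 37 °C in humidified 5% CO2. Cell survival was examined after exposure to each isolate at concentrations up to 100 μM.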

The subject of series [2] is RAW264.7. Put plainly: Inhibition of LPS-induced NO release in mouse RAW264.7 cells after 24 hrs by Griess reaction. The series is classed as functional, cell-based. Conditions: RAW264.7, 24 h. The procedure, abridged: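 RAW 264.7 cells (10% heat-inactivated FBS, 3.0 mM glutamine, 37 °C, 5% CO2) seeded at 2 × 10^4 cells/mL. DMSO-solubilized compounds added 1 h before LPS. Supernatant nitrite measured by Griess reagent (0.1% naphthylethylene diamine, 1.0% sulfanilamide in 2.5% phosphoric acid), 10 min at room temperature, A550. NO quantified against a sodium nitrite standard curve. Positive control: N-monomethyl-L-arginine.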

Series [3] has as its system RAW264.7. Put plainly: Suppression of LPS-induced TNFalpha protein expression in mouse RAW264.7 cells by ELISA. The series is classed as functional, cell-based. The procedure, abridged:
(§1)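 RAW 264.7 cells seeded at 4 × 10^5 cells/well and exposed to LPS with or without 2.5, 5.0 or 10.0 μM test agent (DMSO stock diluted in DMEM, added 1 h before LPS) for 18 h. Cytokine in cell-free supernatant measured by mouse ELISA kit per manufacturer's protocol. Means ± SD.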

The target of series [4] is NF-kappa-B inhibitor alpha (Mus musculus) (UniProt Q9Z1E3). Put plainly: Inhibition of IkappaB alpha phosphorylation in LPS-induced mouse RAW264.7 cells by Western blotting analysis.
Sequence of NF-kappa-B inhibitor alpha (Mus musculus) (Q9Z1E3 whole entry, looked up): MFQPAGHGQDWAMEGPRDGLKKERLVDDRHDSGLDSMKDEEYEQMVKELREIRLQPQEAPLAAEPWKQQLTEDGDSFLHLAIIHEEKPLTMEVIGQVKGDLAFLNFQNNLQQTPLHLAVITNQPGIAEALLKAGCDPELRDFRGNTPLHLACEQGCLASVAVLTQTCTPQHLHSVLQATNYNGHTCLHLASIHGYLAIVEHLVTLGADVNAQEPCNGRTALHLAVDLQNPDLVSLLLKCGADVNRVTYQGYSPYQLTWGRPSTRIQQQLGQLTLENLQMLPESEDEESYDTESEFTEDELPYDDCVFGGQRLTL
For series [5], the system named is RAW264.7. Put plainly: Inhibition of LPS-stimulated JNK phosphorylation in mouse RAW264.7 cells by Western blotting analysis. The series is classed as cell-based. In outline: (§2)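 Macrophages seeded at 1 × 10^6 cells/well, pretreated 1 h with 2.5, 5.0 or 10.0 μM test agent (DMSO), then stimulated with LPS 1 μg/mL. Dexamethasone 1.0 μM served as positive control. Lysis in ice-cold RIPA with 0.1% PMSF, 12000g for 20 min. SDS-PAGE, PVDF transfer, 5% skim-milk block, primary antibody overnight at 4 °C, HRP secondary (1:12 000) 1.5 h at RT, ECL detection. Means ± SD.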

For series [6], the system named is RAW264.7. Put plainly: Inhibition of LPS-stimulated ERK phosphorylation in mouse RAW264.7 cells by Western blotting analysis. Format: cell-based. The procedure, abridged:
as §2

Series [7] has as its target MAP kinase p38 (Mus musculus) (UniProt P47811+O08911+Q9WUI1+Q9Z1B7). The experiment in a line: Inhibition of LPS-stimulated p38 phosphorylation in mouse RAW264.7 cells by Western blotting analysis. The series is classed as cell-based. In outline: as §2
Series [8] addresses Transcription factor p65 (Mus musculus) (UniProt Q04207). Put plainly: Inhibition of NFkappaBp65 activation in LPS-induced mouse RAW264.7 cells at 2.5 to 10 uM by Western blotting analysis. Format: cell-based. The procedure, abridged:
as §2

Series [9] relates to RAW264.7. The experiment in a line: Suppression of LPS-induced iNOS protein expression in mouse RAW264.7 cells by Western blotting analysis. Format: functional, cell-based. The procedure, abridged:
as §2

The subject of series [10] is RAW264.7. Put plainly: Suppression of LPS-induced IL6 protein expression in mouse RAW264.7 cells by ELISA. Format: functional, cell-based. The procedure, abridged: as §1

Calls of active or inactive are those of the source. No cut-off for these calls is given here. Some results are limits rather than exact numbers.

Sequence of Transcription factor p65 (Mus musculus) (Q04207 whole entry): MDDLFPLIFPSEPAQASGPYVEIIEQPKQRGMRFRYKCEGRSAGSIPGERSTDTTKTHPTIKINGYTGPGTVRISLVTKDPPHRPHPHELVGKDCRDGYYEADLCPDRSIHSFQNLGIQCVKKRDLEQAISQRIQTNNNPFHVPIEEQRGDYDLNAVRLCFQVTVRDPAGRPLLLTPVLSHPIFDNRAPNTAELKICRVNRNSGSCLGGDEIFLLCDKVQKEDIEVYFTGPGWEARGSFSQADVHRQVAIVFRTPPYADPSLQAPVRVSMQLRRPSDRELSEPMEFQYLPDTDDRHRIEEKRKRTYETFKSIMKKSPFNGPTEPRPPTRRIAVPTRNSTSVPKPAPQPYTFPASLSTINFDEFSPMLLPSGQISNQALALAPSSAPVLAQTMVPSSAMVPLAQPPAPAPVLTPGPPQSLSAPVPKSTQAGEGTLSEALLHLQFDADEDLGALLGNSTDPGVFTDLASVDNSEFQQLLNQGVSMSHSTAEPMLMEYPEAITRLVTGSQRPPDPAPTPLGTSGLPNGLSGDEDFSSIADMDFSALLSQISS

As to `C[C@@]12CC(=O)c3occc3[C@H]1CC[C@]13C[C@](O)(CO)[C@@](O)(CC[C@H]12)C3`, the viability in series [1] is above 90%. In the series on RAW264.7 [2], this molecule registered an IC50 above 100 µM.

Turning to `C[C@@]12CC=C3OC(=O)C=C3[C@H]1CC[C@@]13C[C@@H](CC[C@H]12)[C@@](O)(CO)C3`, the viability in series [1] is above 90%. Further, the IC50 in the series on RAW264.7 [2] is above 100 µM.

Turning to `C[C@@]12CC[C@@]3(O)OC(=O)C=C3[C@H]1CC[C@@]13C[C@H](CC[C@H]12)[C@@](O)(CO)C3`, the viability in series [1] is above 90%. This molecule gave an IC50 in the series on RAW264.7 [2] above 100 µM.

`C[C@@]12CC[C@H]3OC(=O)C=C3[C@H]1CC[C@@]13C[C@H](CC[C@]12O)[C@@](O)(CO)C3`: in [1], the viability is above 90%. The molecule further registered an IC50 in the series on RAW264.7 [2] above 100 µM.

For `CO[C@@H]1C[C@@]2(CC[C@@]3(C)[C@@H]4CC[C@@H]5C[C@@]4(CC[C@H]23)C[C@]5(O)CO)C(=O)O1`, the viability in series [1] was above 90%. The molecule also showed an IC50 in the series on RAW264.7 [2] above 100 µM.

For `C[C@@]12[C@H](O)C=C3OC(=O)C=C3[C@H]1CC[C@@]13C[C@@H](CC[C@H]12)[C@@](O)(CO)C3`, the viability in series [1] is above 90%. The IC50 in the series with RAW264.7 [2] was above 100 µM.

Turning to `C[C@@]12C=CC(=O)C[C@H]1CC[C@]13C[C@](O)(CO)[C@@](O)(CC[C@H]12)C3`, the viability in series [1] is above 90%. This molecule also yielded an IC50 in the series on RAW264.7 [2] of 27.1 µM.

In the case of `C[C@@]12CC=C3OC(=O)C=C3[C@H]1CC[C@@]13C[C@@H](CC[C@@H]21)[C@@](O)(CO)[C@@H]3O`, the viability in series [1] is above 90%. The molecule further yielded an IC50 in the series on RAW264.7 [2] above 100 µM.

As to `CNC(=N)NCCC[C@H](N)C(=O)O` [TILARGININE], the concentration for half-maximal inhibition (IC50) in the series with RAW264.7 [2] was found to be 40.5 µM.

Take `CCOC(=O)/C=C1\C(=O)C=C[C@]2(C)[C@@H]1CC[C@]13C[C@](O)(CO)[C@@](O)(CC[C@H]12)C3`: the inhibition result in the series with RAW264.7 [3], in the series with RAW264.7 [9] and in the series with RAW264.7 [10] was “Dose-dependent effect” throughout. Moreover, the inhibition entry (in [4]; in the series with RAW264.7 [5]; in the series on RAW264.7 [6]; in [7]; in series [8]) was “Active” in each case. The viability in series [1] is above 90%. This molecule also came in with an IC50 with RAW264.7 [2] of 6.6 µM.

Consider `CC(=O)OC[C@]1(O)[C@@H]2CC[C@H]3[C@]4(C)CC[C@@]5(O)OC(=O)C=C5[C@H]4CC[C@]3(C2)[C@H]1O`, for which the viability in [1] was above 90%. In the series with RAW264.7 [2], the IC50 is above 100 µM.

For the molecule `C[C@@]12CC[C@@]3(O)OC(=O)C=C3[C@H]1CC[C@@]13C[C@H](CC[C@@H]21)[C@@](O)(CO)[C@@H]3O`, in [1], the viability was above 90%. This molecule also displayed an IC50 with RAW264.7 [2] above 100 µM.

As for `C[C@@]12CC[C@@]3(O)OC(=O)C=C3[C@H]1CC[C@]13C[C@](O)(CO)[C@@](O)(CC[C@H]12)C3`, the viability in series [1] was above 90%. In the series on RAW264.7 [2], this molecule yielded a half-inhibitory concentration (IC50) above 100 µM.

On to `C[C@@]12CC[C@H]3OC(=O)C=C3[C@H]1CC[C@@]13C[C@@H](CC[C@H]12)[C@@](O)(CO)C3`, for which the viability in series [1] is above 90%. The IC50 in the series on RAW264.7 [2] is above 100 µM.
